# Measurements as given in ChEMBL document CHEMBL4190210, “Derivatives of the Lignan 7'-Hydroxymatairesinol with Antioxidant Properties and Enhanced Lipophilicity” (J Nat Prod, 2017).
# Experiment: Lipophilicity, log P of the compound
# Assay type: physicochemical
# Conditions: octanol/water
row,Compound,logP
1,CCCCCCCCOC(=O)c1cc(O)c(O)c(O)c1 [OCTYL_GALLATE],4.1

# Experiment: Antioxidant activity assessed as DPPH radical scavenging activity at test compound/DPPH volume ratio 1:1 after 1 hr by UV-spectrophotometric method
# Assay type: functional
# Conditions: not given
# Summary of the method: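 DPPH 200 µM in methanol. Antioxidant stocks were 1 mM in methanol, diluted to 2–200 µM. The reaction was started by adding 1 mL DPPH solution to 1 mL antioxidant solution (1:1). Samples were incubated 1 h, an interval chosen from a time-course study.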
row,IC50,Compound
1,24.5 µM,CCCCCCCCCCCC(=O)OC(c1ccc(O)c(OC)c1)[C@H]1COC(=O)[C@@H]1Cc1ccc(O)c(OC)c1 (stereo partly specified)
2,20 µM,COc1cc(C[C@H]2C(=O)OC[C@@H]2[C@H](O)c2ccc(O)c(OC)c2)ccc1O [HYDROXYMATAIRESINOL]
3,24.1 µM,CCCCCCCC(=O)OC(c1ccc(O)c(OC)c1)[C@H]1COC(=O)[C@@H]1Cc1ccc(O)c(OC)c1 (stereo partly specified)
4,23.5 µM,Cc1c(C)c2c(c(C)c1O)CC[C@@](C)(CCC[C@H](C)CCC[C@H](C)CCCC(C)C)O2 (racemic) [ALPHA-TOCOPHEROL]
5,34 µM,Cc1cc(C(C)(C)C)c(O)c(C(C)(C)C)c1 [BUTYLATED HYDROXYTOLUENE]
6,20.3 µM,O=C1O[C@H]([C@@H](O)CO)C(O)=C1O [ASCORBIC ACID]
7,25.2 µM,CCCCCCCCCCCCCCCCCC(=O)OC(c1ccc(O)c(OC)c1)[C@H]1COC(=O)[C@@H]1Cc1ccc(O)c(OC)c1 (stereo partly specified)

# Experiment: Lipophilicity, log Kw of the compound by reversed-phase UHPLC analysis
# Assay type: physicochemical
# Conditions: water/acetonitrile
# Summary of the method: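 Binary elution with water and acetonitrile, each containing 0.1% formic acid. Detection by UV at 254 nm and by negative/positive ESIMS selected ion monitoring.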
row,logKw,Compound
1,3.06,CCCCCCCC(=O)O[C@H](c1ccc(O)c(OC)c1)[C@H]1COC(=O)[C@@H]1Cc1ccc(O)c(OC)c1
2,1.49,COc1cc(C[C@H]2C(=O)OC[C@@H]2[C@H](O)c2ccc(O)c(OC)c2)ccc1O [HYDROXYMATAIRESINOL]
3,5.5,CCCCCCCCCCCCCCCCCC(=O)O[C@@H](c1ccc(O)c(OC)c1)[C@H]1COC(=O)[C@@H]1Cc1ccc(O)c(OC)c1
4,3.68,CCCCCCCCCCCC(=O)O[C@@H](c1ccc(O)c(OC)c1)[C@H]1COC(=O)[C@@H]1Cc1ccc(O)c(OC)c1
5,5.43,CCCCCCCCCCCCCCCCCC(=O)O[C@H](c1ccc(O)c(OC)c1)[C@H]1COC(=O)[C@@H]1Cc1ccc(O)c(OC)c1
6,3.12,CCCCCCCC(=O)O[C@@H](c1ccc(O)c(OC)c1)[C@H]1COC(=O)[C@@H]1Cc1ccc(O)c(OC)c1
7,3.63,CCCCCCCCCCCC(=O)O[C@H](c1ccc(O)c(OC)c1)[C@H]1COC(=O)[C@@H]1Cc1ccc(O)c(OC)c1

# Experiment: Antioxidant activity assessed as DPPH radical scavenging activity at test compound/DPPH volume ratio 3:1 incubated under dark condition for 30 mins by spectrophotometric method
# Assay type: functional
# Conditions: not given
row,IC50,Compound
1,12.6 µM,O=C1O[C@H]([C@@H](O)CO)C(O)=C1O [ASCORBIC ACID]
